# In ChEMBL document CHEMBL3045034, “Diterpenes from Salvia broussonetii transformed roots and their insecticidal activity” (J Agric Food Chem, 2005):
# Activity calls are given as the source filed them. No cut-off for these calls is given here.
# System: Spodoptera littoralis
# Experiment: Effect on weight gain in L6 larvae Spodoptera littoralis assessed as biomass compound injected orally relative to control
# Type: functional
# Settings: not given
row,Compound,Activity [%]
1,COc1c(C(C)C)cc2c(c1O)[C@@]1(C)CCCC(C)(C)[C@@H]1CC2,102
2,CC(C)c1cc2c(c(O)c1O)[C@@]1(C)CCCC(C)(C)C1=C(O)C2=O [14-DEOXYCOLEON U],99
3,CC(C)c1cc2c(c(O)c1O)[C@@]1(C)CCCC(C)(C)[C@@H]1CC2=O [DEMETHYLCRYPTOJAPONOL],105
4,COc1c(O)c2c(c(O)c1C(C)C)C(=O)C[C@H]1C(C)(C)CCC[C@]21C [INUROYLEANOL],106

# System: Spodoptera littoralis
# Experiment: Antifeedant activity against L6 larvae Spodoptera littoralis compound injected orally relative to control
# Type: functional, organism-based
# Settings: not given
row,Compound,Activity
1,COc1c(C(C)C)cc2c(c1O)[C@@]1(C)CCCC(C)(C)[C@@H]1CC2,inactive
2,CC(C)c1cc2c(c(O)c1O)[C@@]1(C)CCCC(C)(C)[C@@H]1[C@@H](O)C2=O [6-ALPHA-HYDROXYDEMETHYL-CRYPTOJAPONOL],inactive
3,CC(C)c1cc2c(c(O)c1O)[C@@]1(C)CCCC(C)(C)C1=C(O)C2=O [14-DEOXYCOLEON U],inactive
4,CC(C)c1cc2c(c(O)c1O)[C@@]1(C)CCCC(C)(C)[C@@H]1CC2=O [DEMETHYLCRYPTOJAPONOL],inactive
5,COc1c(O)c2c(c(O)c1C(C)C)C(=O)C[C@H]1C(C)(C)CCC[C@]21C [INUROYLEANOL],inactive

# System: Spodoptera littoralis
# Experiment: Effect on ingestion in L6 larvae Spodoptera littoralis assessed as consumption compound injected orally relative to control
# Type: functional
# Settings: not given
row,Compound,Activity [%]
1,COc1c(C(C)C)cc2c(c1O)[C@@]1(C)CCCC(C)(C)[C@@H]1CC2,91
2,CC(C)c1cc2c(c(O)c1O)[C@@]1(C)CCCC(C)(C)C1=C(O)C2=O [14-DEOXYCOLEON U],107
3,CC(C)c1cc2c(c(O)c1O)[C@@]1(C)CCCC(C)(C)[C@@H]1CC2=O [DEMETHYLCRYPTOJAPONOL],103
4,COc1c(O)c2c(c(O)c1C(C)C)C(=O)C[C@H]1C(C)(C)CCC[C@]21C [INUROYLEANOL],119

# System: Leptinotarsa decemlineata
# Experiment: Antifeedant activity against adult Leptinotarsa decemlineata in host plant assessed as feeding inhibition
# Type: functional, organism-based
# Settings: not given
# Summary of the method: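 Choice feeding assay with adult beetles. Percent feeding inhibition was calculated. Compounds giving over 50% inhibition went on to a dose-response test, and EC50 (dose for 50% feeding reduction, µg/cm2) was derived by linear regression of % inhibition on log dose.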
row,Compound,EC50 [microg/cm2]
1,COc1c(C(C)C)cc2c(c1O)[C@@]1(C)CCCC(C)(C)[C@@H]1CC2,10.2
2,CC(C)c1cc2c(c(O)c1O)[C@@]1(C)CCCC(C)(C)C1=C(O)C2=O [14-DEOXYCOLEON U],1.8
3,CC(C)c1cc2c(c(O)c1O)C[C@@]13CCCC(C)(C)[C@@H]1C[C@@H]2O3 [BRUSSONOL],> 100
4,CC(C)c1cc2c(c(O)c1O)[C@@]1(C)CCCC(C)(C)[C@@H]1CC2=O [DEMETHYLCRYPTOJAPONOL],> 100
5,COc1c(O)c2c(c(O)c1C(C)C)C(=O)C[C@H]1C(C)(C)CCC[C@]21C [INUROYLEANOL],> 100

# System: not listed separately
# Experiment: Cytotoxicity in mammalian Cricetulus griseus CHO (Chinese hamster ovary) cells measured after 48 hr by MTT assay
# Settings: read-out: LD50
row,Compound,CC50 at 48 h [µg/mL]
1,COc1c(C(C)C)cc2c(c1O)[C@@]1(C)CCCC(C)(C)[C@@H]1CC2,> 100
2,CC(C)c1cc2c(c(O)c1O)[C@@]1(C)CCCC(C)(C)[C@@H]1[C@@H](O)C2=O [6-ALPHA-HYDROXYDEMETHYL-CRYPTOJAPONOL],> 100
3,CC(C)c1cc2c(c(O)c1O)[C@@]1(C)CCCC(C)(C)C1=C(O)C2=O [14-DEOXYCOLEON U],> 100
4,CC(C)c1cc2c(c(O)c1O)C[C@@]13CCCC(C)(C)[C@@H]1C[C@@H]2O3 [BRUSSONOL],50.6
5,CC(C)c1cc2c(c(O)c1O)[C@@]1(C)CCCC(C)(C)[C@@H]1CC2=O [DEMETHYLCRYPTOJAPONOL],36

# System: Leptinotarsa decemlineata
# Experiment: Mortality in adult Leptinotarsa decemlineata in host plant measured after 72 hr
# Type: functional
# Design: concentration or dose not given beside the values
# Settings: not given
# Summary of the method: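 Test compounds in DMSO (10 µg/insect) were injected into the hemolymph of 20 adult beetles. Mortality was recorded for up to 3 days (72 h), analysed with contingency tables and corrected by Abbott's method.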
row,Compound,mortality [%]
1,COc1c(C(C)C)cc2c(c1O)[C@@]1(C)CCCC(C)(C)[C@@H]1CC2,14
2,CC(C)c1cc2c(c(O)c1O)[C@@]1(C)CCCC(C)(C)C1=C(O)C2=O [14-DEOXYCOLEON U],29
3,CC(C)c1cc2c(c(O)c1O)C[C@@]13CCCC(C)(C)[C@@H]1C[C@@H]2O3 [BRUSSONOL],7
4,CC(C)c1cc2c(c(O)c1O)[C@@]1(C)CCCC(C)(C)[C@@H]1CC2=O [DEMETHYLCRYPTOJAPONOL],43
5,COc1c(O)c2c(c(O)c1C(C)C)C(=O)C[C@H]1C(C)(C)CCC[C@]21C [INUROYLEANOL],0
